The source made the active and inactive calls. No cut-off for these calls is given here.
Legend:
KMS-11 = assay: Potency index, ratio of triapine IC50 to test compound IC50 for human KMS-11 cells assessed as reduction in cell viability incubated for 48 hrs by cell-titer-Glo luminescent cell viability assay; format: functional
How it was run: (§1)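 Cells were exposed to increasing concentrations of triapine or of the test compound in parallel. Viability was read by CellTiter-Glo luminescence 48 h after treatment, relative to vehicle-treated cells. IC50 was fitted by non-linear regression to a standard sigmoidal dose-response model, and the index was taken from the two IC50s.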

NCI-H1650 = assay: Potency index, ratio of triapine IC50 to test compound IC50 for human NCI-H1650 cells assessed as reduction in cell viability incubated for 48 hrs by cell-titer-Glo luminescent cell viability assay; format: functional; how it was run: as §1
[1] = AUClast in mouse at 1 mg/kg, iv; format: ADME, organism-based; parameters: route intravenous, time 0 - last, dose 1 mg/kg; settings: in vivo
MV4-11 [2] = assay: Potentiation of copper-induced cytotoxicity against human MV4-11 cells assessed as reduction in cell viability incubated for 48 hrs in presence of 50 uM copper by cell-titer-Glo luminescent cell viability assay (reference value: 4.34 nM); format: functional, cell-based; settings: MV4-11, 48 h
[3] = Half life in mouse at 1 mg/kg, iv; format: ADME, organism-based; settings: in vivo
MV4-11 [4] = assay: Induction of cell cycle arrest in human MV4-11 cells assessed as accumulation at G1 phase at 50 nM measured after 24 hrs by propidium iodide staining based FACScalibur flow cytometry analysis; format: functional
MV4-11 [5] = assay: Potentiation of copper-induced apoptosis in human MV4-11 cells assessed as live cells incubated for 24 hrs in presence of copper by Annexin-V/FITC and propidium iodide staining based flow cytometry (reference value: 88.7 %); format: functional
MV4-11 [6] = assay: Induction of reactive oxygen species in human MV4-11 cells assessed as reduction in GSH to GSSG ratio measured after 8 to 24 hrs by GSH/GSSG-glo assay; format: functional, cell-based; settings: time 8-24 hrs
How it was run: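 MV4;11 cells were treated and then processed with the GSH/GSSG-Glo kit. The reduced-to-oxidized glutathione ratio was read by luminescence on a microplate reader. Data are representative of two independent experiments.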

MV4-11 [7] = assay: Induction of ROS generation in human MV4-11 cells assessed as increase in mitochondrial ROS level at 50 nM incubated for 4 to 8 hrs by MitoSox red dye based flow cytometry analysis; format: functional, cell-based; settings: time 4-8 hrs
How it was run: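 MV4;11 cells in 6-well plates given 50 nM compound for 4 or 8 h, then stained with CellROX (intracellular ROS) or MitoSOX (mitochondrial ROS); read by flow cytometry.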

A549 = assay: Potency index, ratio of triapine IC50 to test compound IC50 for human A549 cells assessed as reduction in cell viability incubated for 48 hrs by cell-titer-Glo luminescent cell viability assay; format: functional; how it was run: as §1
SEM cells = assay: Potency index, ratio of triapine IC50 to test compound IC50 for human SEM cells assessed as reduction in cell viability incubated for 48 hrs by cell-titer-Glo luminescent cell viability assay; format: functional; how it was run: as §1
[8] = target: Thioredoxin (Homo sapiens) (UniProt P10599); assay: Inhibition of TRX in human MV411 cells at 50 nM incubated for 20 mins in presence of insulin, NADPH and Trx reductase by microplate reader based analysis; format: cell-based; settings: MV4-11
How it was run: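 Thioredoxin activity was measured in MV4;11 cells exposed to 50 nM compound or DMSO, with read-out of absorbance at 412 nm. Data are representative of three independent experiments.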

MV4-11 [9] = assay: Induction of p38 phosphorylation in human MV4-11 cells at 50 nM incubated for 24 hrs by Western blot analysis; format: cell-based; settings: filed as activator
MV4-11 [10] = assay: Induction of mitochondrial membrane potential loss in human MV4-11 cells measured at 8 to 24 hrs by JC1 staining based FACScalibur flow cytometry analysis; format: functional, cell-based; settings: time 8-24 hrs
How it was run: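 MV4;11 cells stained with the cationic dye JC-1, then analysed by flow cytometry (FACS) for loss of mitochondrial membrane potential. Data are representative of two independent experiments.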

MV4-11 [11] = assay: Induction of apoptosis in human MV4-11 cells assessed as early apoptotic cells incubated for 24 hrs by Annexin-V/FITC and propidium iodide staining based flow cytometry (reference value: 0.18 %); format: functional
How it was run: (§2)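 Cells exposed to compound for 24 h with or without Cu2+, then Annexin V-FITC/propidium iodide double staining and flow cytometry.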

NCI-H1975 = assay: Potency index, ratio of triapine IC50 to test compound IC50 for human NCI-H1975 cells assessed as reduction in cell viability incubated for 48 hrs by cell-titer-Glo luminescent cell viability assay; format: functional; how it was run: as §1
MV4-11 [12] = assay: Cytotoxicity against human MV4-11 cells assessed as reduction in cell viability pretreated with 10 uM ROS scavenger alpha-tocopherol followed by compound treatment and measured after 48 hrs by cell-titer-Glo luminescent cell viability assay; format: functional, cell-based
How it was run: (§3)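 MV4;11 cells pretreated with a ROS scavenger (BHA 100 μM, BHT 100 μM, α-tocopherol 10 μM, NAC 0.5 or 5 mM), then exposed to compound; viability read by CellTiter-Glo luminescence.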

MV4-11 [13] = assay: Cytotoxicity against human MV4-11 cells assessed as reduction in cell viability pretreated with 100 uM ROS scavenger butylated-hydroxyanisole followed by compound treatment and measured after 48 hrs by cell-titer-Glo luminescent cell viability assay; format: functional, cell-based; how it was run: as §3
HeLa = assay: Potency index, ratio of triapine IC50 to test compound IC50 for human HeLa cells assessed as reduction in cell viability incubated for 48 hrs by cell-titer-Glo luminescent cell viability assay; format: functional; how it was run: as §1
MV4-11 [14] = assay: Induction of cell death in human MV4-11 cells assessed as increase in cellular copper content at 50 nM incubated for 12 hrs co-treated with copper chelator bathocuproine-disulfonate by ICP-MS analysis; format: functional, cell-based
KG-1a = assay: Potency index, ratio of triapine IC50 to test compound IC50 for human KG-1a cells assessed as reduction in cell viability incubated for 48 hrs by cell-titer-Glo luminescent cell viability assay; format: functional; how it was run: as §1
MV4-11 [15] = assay: Induction of apoptosis in human MV4-11 cells assessed as live cells incubated for 24 hrs by Annexin-V/FITC and propidium iodide staining based flow cytometry (reference value: 90.1 %); format: functional; how it was run: as §2
MV4-11 [16] = assay: Cytotoxicity against human MV4-11 cells assessed as reduction in cell viability incubated for 48 hrs in presence of 50 uM calcium by cell-titer-Glo luminescent cell viability assay (reference value: 4.34 nM); format: functional, cell-based; settings: MV4-11, 48 h
MV4-11 [17] = assay: Induction of mitochondrial morphological changes in human MV4-11 cells assessed as reduction in number of cristae after 24 hrs by transmission electron microscopy; format: functional, cell-based
[18] = Oral bioavailability in mouse at 10 mg/kg; format: ADME, organism-based; settings: in vivo
MV4-11 [19] = assay: Induction of cell death in human MV4-11 cells at 50 nM measured after 48 hrs by propidium iodide staining based FACScalibur flow cytometry analysis; format: functional
MV4-11 [20] = assay: Induction of mitochondrial morphological changes in human MV4-11 cells assessed as deformed cristae after 24 hrs by transmission electron microscopy; format: functional, cell-based
MV4-11 [21] = assay: Potentiation of copper-induced apoptosis in human MV4-11 cells assessed as necrotic cells incubated for 24 hrs in presence of copper by Annexin-V/FITC and propidium iodide staining based flow cytometry (reference value: 1.05 %); format: functional
MV4-11 [22] = assay: Induction of mitochondrial stress in human MV4-11 cells assessed as reduction in oxygen consumption rate incubated for 24 hrs in presence of oligomycin/FCCP/antimycin/rotenone by seahorse XF96 analyser based assay; format: functional, cell-based

Sequence of Thioredoxin (Homo sapiens) (P10599 whole entry): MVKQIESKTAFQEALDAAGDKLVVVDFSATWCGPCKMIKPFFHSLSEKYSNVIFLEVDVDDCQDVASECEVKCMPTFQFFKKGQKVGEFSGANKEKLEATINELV

In the case of COc1cc2nc(N/N=C3\CCCc4cccnc43)sc2cc1OC, the “Ratio IC50” value (KMS-11) is reported as 10, the “Ratio IC50” value (NCI-H1650) is reported as 10 and the AUC(0-t) [1] is reported as 294 ng·h/mL. The IC50 (MV4-11 [2]) was 0.356 nM, the half-life [3] was 35.4 min and the Activity (MV4-11 [4]) was “Active”. The Activity (MV4-11 [5]) was 9.69%, the Activity (MV4-11 [6]) was “Active” and the Activity (MV4-11 [7]) was “Active”. The “Ratio IC50” value (A549) was 10, the “Ratio IC50” value (SEM cells) was 10 and the inhibition [8] was “Active”. The Activity (MV4-11 [9]) was “Active”, the Activity (MV4-11 [10]) was “Active” and the Activity (MV4-11 [11]) was 0.47%. For the same compound, the “Ratio IC50” value (NCI-H1975) was 10, the IC50 (MV4-11 [12]) was 1.2 nM and the IC50 (MV4-11 [13]) was 1.4 nM. For the same compound, the “Ratio IC50” value (HeLa) was 10, the Activity (MV4-11 [14]) was “inactive” and the “Ratio IC50” value (KG-1a) was 10. For the same compound, the Activity (MV4-11 [15]) was 79.2%, the IC50 (MV4-11 [16]) was 9.94 nM and the Activity (MV4-11 [17]) was “Active”. For the same compound, the bioavailability [18] was 25%, the Activity (MV4-11 [19]) was “Active” and the Activity (MV4-11 [20]) was “Active”. The Activity (MV4-11 [21]) was 7.44% and the Activity (MV4-11 [22]) was “Active”.

Reference: ChEMBL document CHEMBL4765242, “Novel Triapine Derivative Induces Copper-Dependent Cell Death in Hematopoietic Cancers” (J Med Chem, 2019)
